Measurements: paper PMC3100417 (Biomaterials, 2011)

Key:
[1] = system: radiolabeled lipoplexes; experiment: DNA binding and release of lipoplexes to hydrogel surfaces; details: for amount of bound DNA retained: release study, by day 6
Procedure, shortened: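 Cell-free hydrogels carrying 5 mM RDG, KDKG, K4 or K8 peptide, washed immediately and after 1 h swelling in uDMEM. Radiolabelled TransFast–plasmid lipoplexes in uDMEM added at 2 µg DNA/well for 2 h at room temperature. Unbound solution removed and scintillation-counted. Gels washed twice with uDMEM immediately and at 2, 4 and 6 h, then sampled periodically with replacement for 6 days. Counts converted to DNA via standard curve.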

[2] = target: Recombinant rat β-NGF (Rattus norvegicus, UniProt P25427); experiment: NGF binding and release from hydrogels; details: for NGF remaining in solution after incubation: 10 ng/well NGF in uDMEM, 2 h, ELISA, 10% PEG hydrogels, 5 mM peptide; for release of NGF from hydrogels: monitored over 48 h after initial binding
Sequence of Recombinant rat β-NGF (P25427 122-241): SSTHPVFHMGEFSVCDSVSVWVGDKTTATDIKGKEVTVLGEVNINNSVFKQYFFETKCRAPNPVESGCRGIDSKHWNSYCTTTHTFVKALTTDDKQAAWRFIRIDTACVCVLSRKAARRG
Procedure, shortened: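 Recombinant rat β-NGF at 0.05 µg/mL final in uDMEM added. Media collected with replacement at 2, 4, 6, 24 and 48 h and stored at −80 °C. Sandwich ELISA gave bound NGF and cumulative release.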

[3] = cited from earlier work

Row | amount of bound DNA retained [1] [%] | NGF remaining in solution after incubation [2] [ng] | mean quantity of vector bound, greater than KDKG and RDG conditions ([1]; throughout the 6-day release study) | Substance | release of NGF from hydrogels [2] | diffusivity of NGF, DN [3] | rate constant for NGF degradation, kdeg ([3]; in buffered solution) [s⁻¹]
1 | 41 | 3.2 | – | GCGYGKKKKKKKK [K8] | lowest | – | –
2 | 20 | 3.8 | – | GCGYGRDGSPG [reference compound] | – | – | –
3 | – | 3.4 | approximately 5% | GCGKKKK [K4] | intermediate between the RDG and K8 conditions | – | –
4 | – | – | – | NGF: nerve growth factor protein | – | 12 × 10^−7 cm^2/s | 4.83e-05
